In ChEMBL document CHEMBL1125383, “Benzazepinone calcium channel blockers. 4. Structure-activity overview and intracellular binding site” (J Med Chem, 1992):

Tests used:
[1] = molecular target: T1, Voltage-gated L-type calcium channel (Rattus norvegicus, UniProt P22002+Q02485+P27732); assay: Percentage decrease in blood pressure at a dose of 135 uM/kg for 12-18 hr in spontaneously hypertensive rats.; type: functional, tissue-based
Method in brief: (§1)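 Spontaneously hypertensive rats, n = 5, given 135 µmol/kg orally; systolic pressure recorded directly; maximum percent fall from predrug control noted within 0-6, 6-12 and 12-18 h windows after dosing; mean of five rats.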

[2] = Concentration required to cause 50% relaxation of maximal contraction in circumferential rabbit aorta strips in response to KCl (100 mM); type: functional, tissue-based, Oryctolagus cuniculus; conditions: Oryctolagus cuniculus, Aorta
[3] = molecular target: T1, Voltage-gated L-type calcium channel; assay: Percentage decrease in blood pressure at a dose of 135 uM/kg for 6-12 hr in spontaneously hypertensive rats.; type: functional, tissue-based; method in brief: as §1
[4] = molecular target: T1, Voltage-gated L-type calcium channel; assay: Percentage decrease in blood pressure at a dose of 135 uM/kg for 0-6 h in spontaneously hypertensive rats.; type: functional, tissue-based; method in brief: as §1
[5] = Partition coefficient (logP); type: physicochemical; conditions: octanol/water
[6] = molecular target: T1, Voltage-gated L-type calcium channel; assay: Percentage decrease in blood pressure at a dose of 135 uM/kg for 0-6 hr in spontaneously hypertensive rats.; type: functional, tissue-based; method in brief: as §1
[7] = molecular target: T1, Voltage-gated L-type calcium channel; assay: Percentage decrease in blood pressure at a dose of 270 umol/kg for 12-18 h in spontaneously hypertensive rats.; type: functional, tissue-based
Method in brief: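 Spontaneously hypertensive rats, n = 5, dosed orally at 270 µmol/kg; systolic pressure recorded directly; maximum percent fall from predrug control within the 12-18 h window after dosing; mean of five rats.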

## COc1ccc([C@@H]2Cc3c(cccc3C(F)(F)F)N(CCN(C)C)C(=O)[C@@H]2Cc2ccccc2)cc1
[1]
  Decrease in blood pressure: 6%
[2]
  IC50: 790 nM
[3]
  Decrease in blood pressure: 8%
[4]
  Decrease in blood pressure: 14%
[5]
  logP: 5.2

## COc1ccc([C@@H]2Cc3cc(OC(F)F)ccc3N(CCN(C)C)C(=O)[C@@H]2OC(C)=O)cc1
[1]
  Decrease in blood pressure: 16%
[2]
  IC50: 960 nM
[3]
  Decrease in blood pressure: 13%
[4]
  Decrease in blood pressure: 12%
[5]
  logP: 1.8

## COc1ccc([C@@H]2Cc3c(C(=O)O)cccc3N(CCN(C)C)C(=O)[C@@H]2OC(C)=O)cc1
[1]
  Decrease in blood pressure: 10%
[2]
  IC50: > 30000 nM
[3]
  Decrease in blood pressure: 9%
[4]
  Decrease in blood pressure: 8%
[5]
  logP: -4.1

## COc1ccc([C@@H]2Cc3cc(Sc4ccccc4)ccc3N(CCN(C)C)C(=O)[C@@H]2OC(C)=O)cc1
[1]
  Decrease in blood pressure: 19%
[2]
  IC50: 690 nM
[3]
  Decrease in blood pressure: 17%
[4]
  Decrease in blood pressure: 15%
[5]
  logP: 3.8

## COc1ccc([C@@H]2Cc3c(cccc3C(F)(F)F)N(CCN(C)C(C)=O)C(=O)[C@@H]2OC(C)=O)cc1
[1]
  Decrease in blood pressure: 5%
[2]
  IC50: 4500 nM
[6]
  Decrease in blood pressure: 2%
[3]
  Decrease in blood pressure: 1%

## COc1ccc([C@@H]2Cc3cc(C(F)(F)F)ccc3N(CCN(C)C)C(=O)[C@@H]2NC(C)=O)cc1
[1]
  Decrease in blood pressure: 10%
[2]
  IC50: 9200 nM
[3]
  Decrease in blood pressure: 12%
[4]
  Decrease in blood pressure: 12%
[5]
  logP: 1.6

## COc1ccc([C@@H]2Cc3cc(Cl)ccc3N(CCN(C)C)C(=O)[C@@H]2OC(C)=O)cc1
[7]
  Decrease in blood pressure: 18%
[3]
  Decrease in blood pressure: 14%
[4]
  Decrease in blood pressure: 13%
[5]
  logP: 2.2

## COc1ccc([C@@H]2Cc3c(cccc3[N+](=O)[O-])N(CCN(C)C)C(=O)[C@@H]2OC(C)=O)cc1
[1]
  Decrease in blood pressure: 14%
[2]
  IC50: 370 nM
[3]
  Decrease in blood pressure: 12%
[4]
  Decrease in blood pressure: 16%
[5]
  logP: 1.7

## CNC(=O)Oc1ccc2c(c1)C[C@@H](c1ccc(OC)cc1)[C@@H](OC(C)=O)C(=O)N2CCN(C)C
[1]
  Decrease in blood pressure: 12%
[2]
  IC50: 310 nM
[3]
  Decrease in blood pressure: 10%
[4]
  Decrease in blood pressure: 7%
[5]
  logP: 0.31

## CC[C@H]1C(=O)N(CCN(C)C)c2cccc(C(F)(F)F)c2C[C@H]1c1ccc(OC)cc1
[1]
  Decrease in blood pressure: 15%
[2]
  IC50: 12 nM
[3]
  Decrease in blood pressure: 19%
[4]
  Decrease in blood pressure: 21%
[5]
  logP: 4.3

## COc1ccc([C@@H]2Cc3cc(C(F)(F)F)ccc3N(CCN(C)C)C(=O)[C@@H]2SC(C)=O)cc1
[1]
  Decrease in blood pressure: 23%
[2]
  IC50: 68 nM
[3]
  Decrease in blood pressure: 18%
[4]
  Decrease in blood pressure: 13%
[5]
  logP: 3.4

## COc1ccc([C@@H]2Cc3c(C(N)=O)cccc3N(CCN(C)C)C(=O)[C@@H]2OC(C)=O)cc1
[1]
  Decrease in blood pressure: 12%
[2]
  IC50: > 30000 nM
[3]
  Decrease in blood pressure: 12%
[4]
  Decrease in blood pressure: 13%
[5]
  logP: -1

## COc1ccc([C@@H]2Cc3cc(OCc4ccccc4)ccc3N(CCN(C)C)C(=O)[C@@H]2OC(C)=O)cc1
[1]
  Decrease in blood pressure: 11%
[2]
  IC50: 730 nM
[3]
  Decrease in blood pressure: 10%
[4]
  Decrease in blood pressure: 8%
[5]
  logP: 3.4

## COc1ccc([C@@H]2Cc3c(ccc(Br)c3OC)N(CCN(C)C)C(=O)[C@@H]2OC(C)=O)cc1
[1]
  Decrease in blood pressure: 11%
[2]
  IC50: 580 nM
[3]
  Decrease in blood pressure: 12%
[4]
  Decrease in blood pressure: 18%
[5]
  logP: 2.4

## COc1ccc([C@@H]2Cc3cc(SC(C)(C)C)ccc3N(CCN(C)C)C(=O)[C@@H]2OC(C)=O)cc1
[1]
  Decrease in blood pressure: 14%
[2]
  IC50: 9000 nM
[3]
  Decrease in blood pressure: 11%
[4]
  Decrease in blood pressure: 10%
[5]
  logP: 3.6

## COc1ccc([C@@H]2Cc3c(C#N)cccc3N(CCN(C)C)C(=O)[C@@H]2OC(C)=O)cc1
[1]
  Decrease in blood pressure: 9%
[2]
  IC50: 120 nM
[3]
  Decrease in blood pressure: 7%
[4]
  Decrease in blood pressure: 9%
[5]
  logP: 1.3

## COc1ccc([C@H]2CC(=O)N(CCN(C)C)c3cccc(C(F)(F)F)c3C2)cc1
[1]
  Decrease in blood pressure: 3%
[2]
  IC50: 1100 nM
[3]
  Decrease in blood pressure: 3%
[4]
  Decrease in blood pressure: 2%
[5]
  logP: 3.1

## COc1ccc([C@@H]2Cc3cc(Oc4ccccc4)ccc3N(CCN(C)C)C(=O)[C@@H]2OC(C)=O)cc1
[1]
  Decrease in blood pressure: 16%
[2]
  IC50: 440 nM
[3]
  Decrease in blood pressure: 12%
[4]
  Decrease in blood pressure: 16%
[5]
  logP: 3.1

## COc1ccc([C@@H]2Cc3cc(OC(=O)C(C)(C)C)ccc3N(CCN(C)C)C(=O)[C@@H]2OC(C)=O)cc1
[1]
  Decrease in blood pressure: 16%
[2]
  IC50: 5200 nM
[3]
  Decrease in blood pressure: 14%
[4]
  Decrease in blood pressure: 13%
[5]
  logP: 2.9

## CCC[C@H]1C(=O)N(CCN(C)C)c2cccc(C(F)(F)F)c2C[C@H]1c1ccc(OC)cc1
[1]
  Decrease in blood pressure: 24%
[2]
  IC50: 950 nM
[3]
  Decrease in blood pressure: 19%
[4]
  Decrease in blood pressure: 14%
[5]
  logP: 4.9

## COc1ccc([C@@H]2Cc3cc(C(F)(F)F)ccc3N(CCN(C)C)C(=O)[C@@H]2OC(C)=O)cc1
[1]
  Decrease in blood pressure: 18%
[2]
  IC50: 1900 nM
[3]
  Decrease in blood pressure: 19%
[4]
  Decrease in blood pressure: 19%
[5]
  logP: 2.8

## COc1ccc([C@@H]2Cc3ccccc3N(CCN(C)C)C(=O)[C@@H]2C)cc1
[1]
  Decrease in blood pressure: 8%
[2]
  IC50: 1100 nM
[3]
  Decrease in blood pressure: 4%
[4]
  Decrease in blood pressure: 6%
[5]
  logP: 2.5
